ChEMBL document CHEMBL4393705, “New chalcone-sulfonamide hybrids exhibiting anticancer and antituberculosis activity” (Eur J Med Chem, 2019)
≈ marks a conversion by molar mass, not a printed value.

Legend:
SK-OV-3 = assay: Anticancer activity against human SKOV3 cells assessed as cell growth inhibition measured after 48 hrs by SRB assay; assay type: functional; settings: SK-OV-3, 48 h
Summary of the method: (§1)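 NCI 60-cell screen, five-dose mode at 100, 10, 1.0, 0.1 and 0.01 µM. Cells grown in RPMI-1640 with 5% FBS and 2 mM L-glutamine, seeded and held 24 h at 37°C, 5% CO2, then exposed for 48 h. Fixed with cold TCA (10% final), stained with 0.4% SRB and read at 515 nm. Time-zero plates were used. GI50 is the concentration giving 50% lower net protein increase than control.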

CCRF-CEM = assay: Anticancer activity against human CCRF-CEM cells assessed as cell growth inhibition measured after 48 hrs by SRB assay; assay type: functional
Summary of the method: (§2)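 NCI-60 five-dose screen at 100, 10, 1.0, 0.1 and 0.01 µM final. Cells in RPMI-1640 with 5% FBS and 2 mM glutamine were seeded 24 h ahead at 37°C, 5% CO2. Compound exposure was 48 h, followed by TCA fixation and SRB staining, read at 515 nm. GI50 is the concentration giving 50% lower net protein increase than control, using time-zero plates.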

K562 = assay: Anticancer activity against human K562 cells assessed as cell growth inhibition measured after 48 hrs by SRB assay; assay type: functional; settings: K562, 48 h; for CC50: read-out: LC50 (the source's name); summary of the method: as §2
MOLT-4 = assay: Anticancer activity against human MOLT4 cells assessed as cell growth inhibition measured after 48 hrs by SRB assay; assay type: functional; settings: MOLT-4, 48 h; summary of the method: as §2
HOP-92 = assay: Anticancer activity against human HOP92 cells assessed as cell growth inhibition measured after 48 hrs by SRB assay; assay type: functional; settings: HOP-92, 48 h; summary of the method: as §2
NCI-H226 = assay: Anticancer activity against human NCI-H226 cells assessed as cell growth inhibition measured after 48 hrs by SRB assay; assay type: functional; settings: NCI-H226, 48 h; for CC50: read-out: LC50 (the source's name); summary of the method: as §2
NCI-H322M = assay: Anticancer activity against human NCI-H322M cells assessed as cell growth inhibition measured after 48 hrs by SRB assay; assay type: functional; summary of the method: as §2
NCI-H460 = assay: Anticancer activity against human NCI-H460 cells assessed as cell growth inhibition measured after 48 hrs by SRB assay; assay type: functional; settings: NCI-H460, 48 h; summary of the method: as §2
NCI-H522 = assay: Anticancer activity against human NCI-H522 cells assessed as cell growth inhibition measured after 48 hrs by SRB assay; assay type: functional; settings: NCI-H522, 48 h; for CC50: read-out: LC50 (the source's name); summary of the method: as §2
COLO 205 = assay: Anticancer activity against human COLO205 cells assessed as cell growth inhibition measured after 48 hrs by SRB assay; assay type: functional; settings: COLO 205, 48 h; summary of the method: as §2
HCT-116 = assay: Anticancer activity against human HCT116 cells assessed as cell growth inhibition measured after 48 hrs by SRB assay; assay type: functional; settings: HCT-116, 48 h; summary of the method: as §2
HCT-15 = assay: Anticancer activity against human HCT15 cells assessed as cell growth inhibition measured after 48 hrs by SRB assay; assay type: functional; settings: HCT-15, 48 h; summary of the method: as §2
KM12 = assay: Anticancer activity against human KM12 cells assessed as cell growth inhibition measured after 48 hrs by SRB assay; assay type: functional; settings: KM12, 48 h; summary of the method: as §2
SF-295 = assay: Anticancer activity against human SF295 cells assessed as cell growth inhibition measured after 48 hrs by SRB assay; assay type: functional; settings: SF-295, 48 h; summary of the method: as §2
Malme-3M = assay: Anticancer activity against human MALME-3M cells assessed as cell growth inhibition measured after 48 hrs by SRB assay; assay type: functional; summary of the method: as §2
M14 = assay: Anticancer activity against human M14 cells assessed as cell growth inhibition measured after 48 hrs by SRB assay; assay type: functional; settings: M14, 48 h; for CC50: read-out: LC50 (the source's name); summary of the method: as §2
MDA-MB-435 = assay: Anticancer activity against human MDA-MB-435 cells assessed as cell growth inhibition measured after 48 hrs by SRB assay; assay type: functional; settings: MDA-MB-435, 48 h; summary of the method: as §2
OVCAR-4 = assay: Anticancer activity against human OVCAR4 cells assessed as cell growth inhibition measured after 48 hrs by SRB assay; assay type: functional; settings: OVCAR-4, 48 h; summary of the method: as §2
OVCAR-8 = assay: Anticancer activity against human OVCAR8 cells assessed as cell growth inhibition measured after 48 hrs by SRB assay; assay type: functional; settings: OVCAR-8, 48 h; summary of the method: as §2
786-0 = assay: Anticancer activity against human 786-O cells assessed as cell growth inhibition measured after 48 hrs by SRB assay; assay type: functional; settings: 786-0, 48 h; for CC50: read-out: LC50 (the source's name); summary of the method: as §2
CAKI-1 = assay: Anticancer activity against human Caki1 cells assessed as cell growth inhibition measured after 48 hrs by SRB assay; assay type: functional; settings: CAKI-1, 48 h; summary of the method: as §2
RXF 393 = assay: Anticancer activity against human RXF393 cells assessed as cell growth inhibition measured after 48 hrs by SRB assay; assay type: functional; settings: RXF 393, 48 h; summary of the method: as §2
TK-10 = assay: Anticancer activity against human TK10 cells assessed as cell growth inhibition measured after 48 hrs by SRB assay; assay type: functional; settings: TK-10, 48 h; for CC50: read-out: LC50 (the source's name); summary of the method: as §1
UO-31 = assay: Anticancer activity against human UO31 cells assessed as cell growth inhibition measured after 48 hrs by SRB assay; assay type: functional; settings: UO-31, 48 h; for CC50: read-out: LC50 (the source's name); summary of the method: as §1
DU-145 = assay: Anticancer activity against human DU145 cells assessed as cell growth inhibition measured after 48 hrs by SRB assay; assay type: functional; settings: DU-145, 48 h; summary of the method: as §2
MCF7 = assay: Anticancer activity against human MCF7 cells assessed as cell growth inhibition measured after 48 hrs by SRB assay; assay type: functional; settings: MCF7, 48 h; summary of the method: as §2
MDA-MB-231 = assay: Anticancer activity against human MDA-MB-231 cells assessed as cell growth inhibition measured after 48 hrs by SRB assay; assay type: functional; settings: MDA-MB-231, 48 h; summary of the method: as §2
[1] = test system: Mycobacterium tuberculosis; assay: Antitubercular activity against Mycobacterium tuberculosis H37Rv ATCC27294 measured after 2-3 weeks by agar dilution SPOTi assay; assay type: functional; settings: H37Rv ATCC 27294
Summary of the method: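 Agar dilution SPOTi on Middlebrook 7H10 with 0.5% glycerol and 10% OADC. Final compound levels 50, 20, 10, 5, 2 mg/L, added from DMSO dilutions. 2 µL of a 10^6 CFU/mL inoculum from a 4-week Löwenstein-Jensen culture spotted per well, incubated 2-3 weeks at 37°C. MIC is the lowest concentration with no visible growth. Repeated on a separate day; isoniazid was the reference.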

[2] = Selectivity index, ratio of LC50 for mouse 3T3 cells to MIC for Mycobacterium tuberculosis H37Rv ATCC27294; assay type: toxicity; settings: read-out: Selectivity Index

SMILES: COc1ccc(C(=O)/C=C/c2ccc(Cl)cc2)cc1S(N)(=O)=O
- GI50 (SK-OV-3): 5.96 µM
- LC50 (concentration killing 50% of cells relative to time zero) (SK-OV-3): 43.1 µM
- GI50 (CCRF-CEM): 3.34 µM
- LC50 (CCRF-CEM): > 100 µM
- GI50 (K562): 0.57 µM
- CC50 (K562): > 100 µM
- GI50 (MOLT-4): 2.93 µM
- LC50 (MOLT-4): > 100 µM
- GI50 (HOP-92): 2.14 µM
- LC50 (HOP-92): 21.4 µM
- GI50 (NCI-H226): 3.66 µM
- CC50 (NCI-H226): 95.7 µM
- GI50 (NCI-H322M): 2.04 µM
- LC50 (NCI-H322M): 28.8 µM
- GI50 (NCI-H460): 2.58 µM
- LC50 (concentration causing 50% net cell kill) (NCI-H460): 30 µM
- GI50 (NCI-H522): 1.93 µM
- CC50 (NCI-H522): 12.1 µM
- GI50 (COLO 205): 2.03 µM
- LC50 (concentration giving 50% net cell kill) (COLO 205): 17.4 µM
- GI50 (HCT-116): 1.36 µM
- LC50 (concentration killing 50% of cells present at start) (HCT-116): 5.36 µM
- GI50 (HCT-15): 2.14 µM
- LC50 (concentration killing 50% of cells) (HCT-15): 59.3 µM
- GI50 (KM12): 1.73 µM
- LC50 (lethal concentration, 50% net cell kill) (KM12): 8.26 µM
- GI50 (SF-295): 3.04 µM
- LC50 (SF-295): 31.9 µM
- GI50 (Malme-3M): 5.89 µM
- LC50 (Malme-3M): 54.8 µM
- GI50 (M14): 2.13 µM
- CC50 (M14): 21.2 µM
- GI50 (MDA-MB-435): 4.34 µM
- LC50 (concentration killing 50% of cells present at time zero) (MDA-MB-435): 41.6 µM
- GI50 (OVCAR-4): 3.47 µM
- LC50 (OVCAR-4): 40.4 µM
- GI50 (OVCAR-8): 3.55 µM
- LC50 (concentration giving 50% net cell kill) (OVCAR-8): 32.6 µM
- GI50 (786-0): 1.74 µM
- CC50 (786-0): 7.82 µM
- GI50 (CAKI-1): 2.72 µM
- LC50 (CAKI-1): 32.5 µM
- GI50 (RXF 393): 1.98 µM
- LC50 (concentration causing 50% net cell kill) (RXF 393): 7.96 µM
- GI50 (TK-10): 2.47 µM
- CC50 (TK-10): 27.5 µM
- GI50 (UO-31): 1.89 µM
- CC50 (UO-31): 22 µM
- GI50 (DU-145): 3.42 µM
- LC50 (DU-145): 36.3 µM
- GI50 (MCF7): 1.3 µM
- LC50 (MCF7): > 100 µM
- GI50 (MDA-MB-231): 3.48 µM
- LC50 (MDA-MB-231): 40.1 µM
- MIC [1]: 14 µM (≈ 4.93 µg/mL)
- selectivity ratio [2]: 0.29

SMILES: COc1ccc(C(=O)/C=C/c2ccc(Cl)cc2)cc1S(=O)(=O)Nc1c(N)nc(SC)[nH]c1=O
- GI50 (SK-OV-3): 3.65 µM
- LC50 (concentration killing 50% of cells relative to time zero) (SK-OV-3): 36.6 µM
- GI50 (CCRF-CEM): 2.66 µM
- LC50 (CCRF-CEM): > 100 µM
- GI50 (K562): 2.77 µM
- CC50 (K562): > 100 µM
- GI50 (MOLT-4): 3.71 µM
- LC50 (MOLT-4): > 100 µM
- GI50 (HOP-92): 2.59 µM
- LC50 (HOP-92): 32.6 µM
- GI50 (NCI-H226): 2.34 µM
- CC50 (NCI-H226): 52.9 µM
- GI50 (NCI-H322M): 2.38 µM
- LC50 (NCI-H322M): 28 µM
- GI50 (NCI-H460): 2.49 µM
- LC50 (concentration causing 50% net cell kill) (NCI-H460): 29.1 µM
- GI50 (NCI-H522): 1.88 µM
- CC50 (NCI-H522): 8.83 µM
- GI50 (COLO 205): 1.76 µM
- LC50 (concentration giving 50% net cell kill) (COLO 205): 6.68 µM
- GI50 (HCT-116): 1.56 µM
- LC50 (concentration killing 50% of cells present at start) (HCT-116): 5.55 µM
- GI50 (HCT-15): 3.24 µM
- LC50 (concentration killing 50% of cells) (HCT-15): 83.9 µM
- GI50 (KM12): 2.09 µM
- LC50 (lethal concentration, 50% net cell kill) (KM12): 9.76 µM
- GI50 (SF-295): 2.72 µM
- LC50 (SF-295): 34.7 µM
- GI50 (Malme-3M): 3.02 µM
- LC50 (Malme-3M): 41.8 µM
- GI50 (M14): 2 µM
- CC50 (M14): 15.7 µM
- GI50 (MDA-MB-435): 2.95 µM
- LC50 (concentration killing 50% of cells present at time zero) (MDA-MB-435): 48 µM
- GI50 (OVCAR-4): 4.5 µM
- LC50 (OVCAR-4): 43.6 µM
- GI50 (OVCAR-8): 3.07 µM
- LC50 (concentration giving 50% net cell kill) (OVCAR-8): 37.1 µM
- GI50 (786-0): 1.95 µM
- CC50 (786-0): 8.74 µM
- GI50 (CAKI-1): 3.83 µM
- LC50 (CAKI-1): 79.5 µM
- GI50 (RXF 393): 1.6 µM
- LC50 (concentration causing 50% net cell kill) (RXF 393): 6.67 µM
- GI50 (TK-10): 2.98 µM
- CC50 (TK-10): 32.3 µM
- GI50 (UO-31): 1.89 µM
- CC50 (UO-31): 12.9 µM
- GI50 (DU-145): 3.58 µM
- LC50 (DU-145): 33.9 µM
- GI50 (MCF7): 1.97 µM
- LC50 (MCF7): > 100 µM
- GI50 (MDA-MB-231): 3.42 µM
- LC50 (MDA-MB-231): 40.3 µM
- MIC [1]: 20 µM (≈ 10.1 µg/mL)
- selectivity ratio [2]: 0.65
